Experimental data reported in ChEMBL document CHEMBL1127846, “Influence of amine substituents on 5-HT2A versus 5-HT2C binding of phenylalkyl- and indolylalkylamines” (J Med Chem, 1994).

Legend:
[1] = target: T1, 5-hydroxytryptamine receptor 2A (Homo sapiens, UniProt P28223); assay: Affinity against 5-hydroxytryptamine 2A receptor (D) labeled with [125I]DOI.
[2] = target: T1, 5-hydroxytryptamine receptor 2A; assay: Affinity against 5-hydroxytryptamine 2A receptor (K) labeled with [3H]ketanserin.
[3] = target: T2, 5-hydroxytryptamine receptor 2C (Rattus norvegicus, UniProt P08909); assay: Affinity against 5-hydroxytryptamine 2C receptor in J1 cells transfected with the rat 5-HT2C gene labeled with [3H]mesulergine.; type: cell-based
T2 sequence (P08909 whole entry): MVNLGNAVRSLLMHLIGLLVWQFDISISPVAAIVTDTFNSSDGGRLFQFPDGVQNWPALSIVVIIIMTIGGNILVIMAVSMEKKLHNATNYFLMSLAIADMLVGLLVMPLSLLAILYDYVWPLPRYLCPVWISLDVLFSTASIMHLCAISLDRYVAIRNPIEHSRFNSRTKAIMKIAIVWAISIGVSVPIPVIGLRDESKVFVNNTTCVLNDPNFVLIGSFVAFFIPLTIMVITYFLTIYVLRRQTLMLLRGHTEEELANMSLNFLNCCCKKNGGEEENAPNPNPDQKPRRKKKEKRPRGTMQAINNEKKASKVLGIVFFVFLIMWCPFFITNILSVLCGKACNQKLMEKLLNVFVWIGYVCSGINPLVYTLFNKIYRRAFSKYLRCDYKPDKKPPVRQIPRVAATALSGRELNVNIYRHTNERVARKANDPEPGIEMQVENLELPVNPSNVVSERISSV
Summary of the method: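 Homogenates of J1 cells carrying the rat 5-HT1C (5-HT2C) gene, labeled with [3H]mesulergine. Competing drug and radioligand incubated at 37 °C for 30 min, then filtered through glass-fiber filters and counted by liquid scintillation. Ki given as mean and SEM of at least two experiments, each done in triplicate.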

[4] = The compound evaluated for its receptor selectivity at [125I]- DOI- labeled receptors versus [3H]- ketanserin- labeled receptors,
Summary of the method: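 […] 5-HT2A receptors expressed in transfected GF6 cells, labeled in separate assays with [3H]ketanserin or [125I]DOI. Homogenates were incubated with radioligand and competing drug for 30 min at 37 °C, then filtered through glass-fiber filters and counted by liquid scintillation. Ki values are the mean and SEM of at least two experiments, each run in triplicate.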

[5] = The compound evaluated for its receptor selectivity 5-HT2C receptors versus [125I]- DOI- labeled receptors
[6] = Receptor selectivity [3H]- ketanserin-labeled receptors versus [125I]- DOI-labeled receptors.

T1 sequence (P28223 whole entry): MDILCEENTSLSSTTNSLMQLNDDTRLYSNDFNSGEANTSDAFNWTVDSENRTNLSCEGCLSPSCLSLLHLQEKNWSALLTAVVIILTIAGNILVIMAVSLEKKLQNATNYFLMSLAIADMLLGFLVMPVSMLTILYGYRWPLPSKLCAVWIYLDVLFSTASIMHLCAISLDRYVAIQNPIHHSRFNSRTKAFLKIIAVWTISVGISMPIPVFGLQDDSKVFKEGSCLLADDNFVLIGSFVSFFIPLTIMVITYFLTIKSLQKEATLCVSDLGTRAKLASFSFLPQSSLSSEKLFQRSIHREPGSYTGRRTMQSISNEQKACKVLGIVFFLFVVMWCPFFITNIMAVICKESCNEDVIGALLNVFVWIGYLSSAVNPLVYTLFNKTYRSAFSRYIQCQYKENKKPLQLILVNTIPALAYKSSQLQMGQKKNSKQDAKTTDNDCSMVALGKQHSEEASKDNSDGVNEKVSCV

Row | SMILES | Ki [1] | Ki [2] | Ki [3] | Ratio [4] | Ratio [5] | Ratio [6]
1 | CCNCCc1c[nH]c2ccc(OC)cc12 | 7.2 nM | 930 nM | 2680 nM | 130 |  | 
2 | COc1ccc2[nH]cc(CCNCCCCc3ccccc3)c2c1 | 13 nM | 22 nM | 1500 nM |  | 115 | 2
3 | CCNCCc1cc(OC)c(Br)cc1OC | 40 nM | 330 nM | 1930 nM |  | 48 | 8
4 | COc1cc(CCN(C)C)c(OC)cc1Br | 16 nM | 420 nM | 480 nM |  | 30 | 26
5 | COc1ccc2[nH]cc(CCNCc3ccc(Cl)cc3)c2c1 | 105 nM | 565 nM | 4390 nM |  | 42 | 5
6 | COc1cc(CCNCc2ccc(Br)cc2)c(OC)cc1Br | 0.4 nM | 1.6 nM | 48 nM |  | 120 | 4
7 | COc1ccc2[nH]cc(CCNCCCc3ccccc3)c2c1 | 10 nM | 50 nM | 165 nM |  | 16 | 5
8 | COc1ccc2[nH]cc(CCNCc3ccc(Br)cc3)c2c1 | 0.1 nM | 5.2 nM | 100 nM |  | 1000 | 52
9 | COc1cc(CCN)c(OC)cc1Br | 1 nM | 34 nM |  |  |  | 
10 | COc1cc(CCNCc2ccc(F)cc2)c(OC)cc1Br | 3.4 nM | 30 nM | 360 nM |  | 80 | 7
11 | COc1cc(CCNCc2ccccc2)c(OC)cc1Br | 0.3 nM | 16 nM | 90 nM |  | 300 | 53
12 | COc1ccc2[nH]cc(CCNCc3ccc(F)cc3)c2c1 | 40 nM | 480 nM | 3530 nM |  | 88 | 10
13 | COc1cc(CCNCCCCc2ccccc2)c(OC)cc1Br | 27 nM | 100 nM | 695 nM |  | 26 | 4
14 | COc1ccc2[nH]cc(CCNCc3ccc(C)cc3)c2c1 | 30 nM | 110 nM | 1230 nM |  | 40 | 4
15 | COc1cc(CCNCc2ccc(Cl)cc2)c(OC)cc1Br | 15 nM | 110 nM | 715 nM |  | 48 | 7
16 | COc1ccc2[nH]cc(CCNCc3ccccc3)c2c1 | 5.3 nM | 55 nM | 370 nM |  | 70 | 10
17 | COc1ccc2[nH]cc(CCNCc3ccc(N)cc3)c2c1 | 105 nM | 475 nM | 6700 nM |  | 64 | 5
18 | CNCCc1cc(OC)c(Br)cc1OC | 2.9 nM | 380 nM | 100 nM |  | 34 | 130
19 | COc1cc(CCN2CCCCC2)c(OC)cc1Br | 154 nM | 895 nM | 2530 nM |  | 16 | 6
20 | CNCCc1c[nH]c2ccc(OC)cc12 | 4.1 nM | 450 nM | 840 nM | 110 |  | 
21 | COc1ccc2[nH]cc(CCN3CCCCC3)c2c1 | 230 nM | 160 nM | > 10000 nM |  |  | 
22 | COc1ccc2[nH]cc(CCNCc3ccc(I)cc3)c2c1 | 120 nM | 400 nM | 1770 nM |  | 15 | 3
23 | COc1cc(CCNCc2ccc(N)cc2)c(OC)cc1Br | 16 nM | 50 nM | 1020 nM |  | 64 | 3
24 | COc1ccc2[nH]cc(CCNCc3ccc([N+](=O)[O-])cc3)c2c1 | 140 nM | 4260 nM | 9970 nM |  | 70 | 30
25 | COc1ccc(CNCCc2c[nH]c3ccc(OC)cc23)cc1 | 16 nM | 100 nM | 1180 nM |  | 74 | 6
26 | COc1cc(CCNCCCc2ccccc2)c(OC)cc1Br | 23 nM | 84 nM | 310 nM |  | 13 | 4
27 | COc1ccc(CNCCc2cc(OC)c(Br)cc2OC)cc1 | 13 nM | 16 nM | 215 nM |  | 17 | 1
28 | COc1cc(CCNCc2ccc(C)cc2)c(OC)cc1Br | 14 nM | 23 nM | 225 nM |  | 16 | 2
29 | COc1cc(CCNCc2ccc([N+](=O)[O-])cc2)c(OC)cc1Br | 58 nM | 290 nM | 1220 nM |  | 21 | 5
30 | COc1cc(CCNCc2ccc(I)cc2)c(OC)cc1Br | 0.4 nM | 22 nM | 165 nM |  | 410 | 55
